# Measurements taken from ChEMBL document CHEMBL1833879, “Anti-obesity effects of the methanolic extract and chakasaponins from the flower buds of Camellia sinensis in mice” (2011).
# Calls of active or inactive are those of the source. The rule behind the calls is not given here.
# How the values were obtained:
# Mus musculus [1] = assay: Antiobesity activity in ddY mouse assessed as inhibition of AgRP mRNA level in hypothalamus at 25 mg/kg, po for 4 days relative to control; assay type: functional
# Outline: (§1)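 Male ddY mice dosed po once daily at 15:00–17:00 for 4 d. Hypothalamus dissected 1 h after final dose, held in RNAlater, total RNA extracted. NPY and AgRP mRNA quantified by SYBR qPCR (40 cycles, annealing 58 °C) by relative quantification normalised to β-actin and expressed as ratio to control; n = 6, mean ± SEM.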
# Mus musculus [2] = assay: Antiobesity activity in ddY mouse assessed as inhibition of AgRP mRNA level in hypothalamus at 50 mg/kg, po for 4 days relative to control; assay type: functional; outline: as §1
# Mus musculus [3] = assay: Antiobesity activity in ddY mouse assessed as inhibition of neuropeptide Y mRNA level in hypothalamus at 25 mg/kg, po for 4 days relative to control; assay type: functional; outline: as §1
# Mus musculus [4] = assay: Antiobesity activity in ddY mouse assessed as inhibition of neuropeptide Y mRNA level in hypothalamus at 50 mg/kg, po for 4 days relative to control; assay type: functional; outline: as §1
# Mus musculus [5] = assay: Antiobesity activity in ddY mouse assessed as gastric emptying at 50 mg/kg, po measured for 30 mins by Phenol red method (RVb = 90.4 +/- 1.2 %); assay type: functional, Stomach
# Ileum [6] = assay: Induction of 5-HT release from ddY mouse ileum assessed per gram of tissue at 1000 µM after 20 mins by HPLC (RVb = 11.2 +/- 1.3 ng/g tissue)
# Mus musculus [7] = assay: Antiobesity activity in capsaicin treated ddY mouse assessed as inhibition of gastric emptying at 50 mg/kg, po measured for 30 mins by Phenol red method (RVb = 87.7 +/- 2.3 %); assay type: functional, Stomach; design: scale not given: the % may be the effect or the level left
# Mus musculus [8] = assay: Antiobesity activity in ddY mouse assessed as inhibition of food intake at 50 mg/kg, po; assay type: functional, organism-based; design: dose 50 mg/kg
# Ileum [9] = assay: Induction of 5-HT release from ddY mouse ileum assessed as remaining 5-HT per gram of tissue at 100 uM after 20 mins by HPLC (RVb = 68.8 +/- 12.4 ng/g tissue)
# Mus musculus [10] = assay: Antiobesity activity in ddY mouse assessed as gastric emptying at 25 mg/kg, po measured for 30 mins by Phenol red method (RVb = 90.4 +/- 1.2 %); assay type: functional, Stomach
# Mus musculus [11] = assay: Antiobesity activity in capsaicin-treated ddY mouse assessed as reduction in food intake at 50 mg/kg, po for 3 days; assay type: functional, organism-based; design: dose 50 mg/kg
# Ileum [12] = assay: Induction of 5-HT release from ddY mouse ileum assessed as remaining 5-HT per mg of protein at 100 µM after 20 mins by HPLC (RVb = 0.861 +/- 0.164 ng/mg protein)
# Mus musculus [13] = assay: Antiobesity activity in capsaicin treated ddY mouse assessed as gastric emptying at 25 mg/kg, po measured for 30 mins by Phenol red method (RVb = 87.7 +/- 2.3 %); assay type: functional, Stomach
# Ileum [14] = assay: Induction of 5-HT release from ddY mouse ileum assessed as remaining 5-HT per gram of tissue at 1000 µM after 20 mins by HPLC (RVb = 68.8 +/- 12.4 ng/g tissue)
# Ileum [15] = assay: Induction of 5-HT release from ddY mouse ileum assessed per gram of tissue at 100 µM after 20 mins by HPLC (RVb = 11.2 +/- 1.3 ng/g tissue)
# Ileum [16] = assay: Induction of 5-HT release from ddY mouse ileum assessed as remaining 5-HT per mg of protein at 1000 µM after 20 mins by HPLC (RVb = 0.861 +/- 0.164 ng/mg protein)
# Mus musculus [17] = assay: Antiobesity activity in ddY mouse assessed as food intake at 50 mg/kg, po measured upto 3 days (RVb = 15.2 g); assay type: functional
# Mus musculus [18] = assay: Antiobesity activity in ddY mouse assessed as gastric emptying at 25 mg/kg, po measured for 30 mins by Phenol red method (RVb = 86.6 +/- 1.8 %); assay type: functional, Stomach
# Mus musculus [19] = assay: Antiobesity activity in capsaicin treated ddY mouse assessed as gastric emptying at 50 mg/kg, po measured for 30 mins by Phenol red method (RVb = 85.8 +/- 2 %); assay type: functional, Stomach
# Mus musculus [20] = assay: Antiobesity activity in ddY mouse assessed as gastric emptying at 50 mg/kg, po measured for 30 mins by Phenol red method (RVb = 86.6 +/- 1.8 %); assay type: functional, Stomach
# Mus musculus [21] = assay: Antiobesity activity in capsaicin-treated ddY mouse assessed as gastric emptying at 25 mg/kg, po measured for 30 mins by Phenol red method (RVb = 85.8 +/- 2 %); assay type: functional, Stomach
smiles,measurement,setting,value
CC1(C)C[C@H]2C3=CC[C@@H]4[C@@]5(C)CC[C@H](O[C@@H]6O[C@H](C(=O)O)[C@@H](O)[C@H](O[C@@H]7OC[C@H](O)[C@H](O)[C@H]7O[C@@H]7OC[C@@H](O)[C@H](O)[C@H]7O)[C@H]6O[C@@H]6O[C@H](CO)[C@H](O)[C@H](O)[C@H]6O)C(C)(C)[C@@H]5CC[C@@]4(C)[C@]3(C)[C@@H](O)[C@@H](O)[C@@]2(CO)[C@@H](O)[C@@H]1O,inhibition,Mus musculus [1],inactive
same,inhibition,Mus musculus [2],inactive
same,inhibition,Mus musculus [3],inactive
C/C=C(\C)C(=O)O[C@H]1[C@H](OC(=O)/C(C)=C/C)[C@]2(CO)[C@H](O)[C@H](O)[C@]3(C)C(=CC[C@@H]4[C@@]5(C)CC[C@H](O[C@@H]6O[C@H](C(=O)O)[C@@H](O)[C@H](O[C@@H]7OC[C@H](O)[C@H](O)[C@H]7O[C@@H]7OC[C@@H](O)[C@H](O)[C@H]7O)[C@H]6O[C@@H]6O[C@H](CO)[C@H](O)[C@H](O)[C@H]6O)C(C)(C)[C@@H]5CC[C@]43C)[C@@H]2CC1(C)C [CHAKASAPONIN II],fold change (FC),Mus musculus [4],0.63
same,Activity,Mus musculus [5],57.6%
same,Activity,Ileum [6],28.3 ng/g
same,Activity,Mus musculus [7],67.1%
same,inhibition,Mus musculus [8],Active
same,fold change (FC),Mus musculus [1],1.08
same,Activity,Ileum [9],50.8 ng/g
same,Activity,Mus musculus [10],77.9%
same,Activity,Mus musculus [11],Active
same,fold change (FC),Mus musculus [2],1.03
same,Activity,Ileum [12],0.659 ng/mg
same,fold change (FC),Mus musculus [3],1.09
same,Activity,Mus musculus [13],81.4%
same,Activity,Ileum [14],31.6 ng/g
same,Activity,Ileum [15],15.6 ng/g
same,Activity,Ileum [16],0.396 ng/mg
C/C=C(\C)C(=O)O[C@H]1[C@H](OC(C)=O)[C@]2(CO)[C@H](O)[C@H](O)[C@]3(C)C(=CC[C@@H]4[C@@]5(C)CC[C@H](O[C@@H]6O[C@H](C(=O)O)[C@@H](O)[C@H](O[C@@H]7OC[C@H](O)[C@H](O)[C@H]7O[C@@H]7OC[C@@H](O)[C@H](O)[C@H]7O)[C@H]6O[C@@H]6O[C@H](CO)[C@H](O)[C@H](O)[C@H]6O)C(C)(C)[C@@H]5CC[C@]43C)[C@@H]2CC1(C)C [CHAKASAPONIN III],Activity,Mus musculus [17],12.6 g
C/C=C(\C)C(=O)O[C@H]1[C@H](OC(C)=O)[C@]2(CO)[C@H](O)C[C@]3(C)C(=CC[C@@H]4[C@@]5(C)CC[C@H](O[C@@H]6O[C@H](C(=O)O)[C@@H](O)[C@H](O[C@@H]7OC[C@H](O)[C@H](O)[C@H]7O[C@@H]7OC[C@@H](O)[C@H](O)[C@H]7O)[C@H]6O[C@@H]6O[C@H](CO)[C@H](O)[C@H](O)[C@H]6O)C(C)(C)[C@@H]5CC[C@]43C)[C@@H]2CC1(C)C [CHAKASAPONINS I],Activity,Mus musculus [18],76.4%
same,Activity,Mus musculus [19],68%
same,Activity,Mus musculus [20],55.7%
same,Activity,Mus musculus [21],79.2%
same,Activity,Mus musculus [17],10.5 g
